Source: PubChem BioAssay (several laboratories)
A selection: hits, their analogues and other compounds. The true share with any hit is near 1.9%.
SR-BI DiI-HDL act = SR-BI HDL lipid transfer activation; CHO ldlA[mSR-BI] cells, DiI-HDL uptake fluorescence, 3 h; 100 = double the neutral-control signal; activation, % at 12.5 µM; hit rate 0.096% among 320,000;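 active means mean replicate activation of at least 60% and every replicate at or above 60%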;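 further: 0% = median plate neutral-control signal and 100% = twice that signal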
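System: CHO ldlA[mSR-BI] cells / Medium: HEPES-buffered (25 mM, pH 7.4) F12 plus 0.5% BSA / Probe or stimulus: labelled HDL, 10 µg/mL / Doses: single compound concentration, delivered by pin transfer / Schedule: 3 h, 37 °C / Measured by: DiI fluorescence, bottom read / Measure: cell-associated DiI fluorescence as measure of HDL uptake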
SR-BI DiI inh = inhibitors of mouse SR-BI mediated HDL lipid uptake; inhibition, % at 12.5 µM; ldlA[mSR-BI] CHO cells, DiI-HDL uptake fluorescence, 3 h; hit rate 0.96% among 320,000; AID 488896; Q61009;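 active means mean replicate inhibition of at least 70% and a set share of replicates each scoring 70 or more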;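 further: 0% = median of neutral control wells and 100% = median of positive control wells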
GRK2 aptamer HTS = blocks RNA aptamer binding to human GRK2. P25098. bead flow cytometry, FAM-aptamer displacement from GRK2. inhibition of aptamer binding, % at 10 µM. hit rate 0.59% among 330,000. AID 488847;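 active means inhibition of aptamer binding above 40%, roughly 3 SD of noise, on plates passing a quality check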;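 further: median bead fluorescence of bound FAM aptamer so fluorescent compounds give negative values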
Target sequence (P25098 whole entry, looked up): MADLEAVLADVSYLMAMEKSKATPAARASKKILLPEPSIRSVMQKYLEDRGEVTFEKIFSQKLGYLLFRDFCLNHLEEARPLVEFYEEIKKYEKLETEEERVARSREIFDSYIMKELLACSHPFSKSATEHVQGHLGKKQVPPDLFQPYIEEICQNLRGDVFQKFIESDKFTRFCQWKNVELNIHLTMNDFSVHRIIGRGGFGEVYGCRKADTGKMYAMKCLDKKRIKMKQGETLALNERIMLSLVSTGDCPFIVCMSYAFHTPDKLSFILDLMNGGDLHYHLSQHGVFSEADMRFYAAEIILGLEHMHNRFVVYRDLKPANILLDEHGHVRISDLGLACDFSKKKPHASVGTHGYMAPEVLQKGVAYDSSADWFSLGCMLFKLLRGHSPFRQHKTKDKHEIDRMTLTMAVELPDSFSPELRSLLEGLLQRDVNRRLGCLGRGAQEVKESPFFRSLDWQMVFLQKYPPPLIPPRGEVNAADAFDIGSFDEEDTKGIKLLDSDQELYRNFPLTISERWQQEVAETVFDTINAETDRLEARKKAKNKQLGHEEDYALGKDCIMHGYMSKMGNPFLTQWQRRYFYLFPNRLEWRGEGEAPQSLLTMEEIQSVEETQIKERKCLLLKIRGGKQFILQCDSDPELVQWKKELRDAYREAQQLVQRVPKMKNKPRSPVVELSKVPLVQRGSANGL
Rin1 Abl inh = blocks binding of human Rin1 to Abl. TR-FRET Rin1/Abl binding, biochemical. AID 588664. inhibition, % at 7.35 µM. hit rate 0.4% among 360,000. P00519+Q13671; in the data active means inhibition above about 5%, passing the limit was not always enough
GRK2 CP1 = human GRK2 inhibition confirmation, cherry pick 1. shares compounds with GRK2 aptamer HTS. bead-bound GRK2, FAM-aptamer displacement, flow cytometry. aptamer displacement, % at 10 µM. hit rate 4% among 2,000. AID 504451;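 active means aptamer displacement above 40%, near three times the noise of non-fluorescent compounds, on plates passing quality checks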;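 further: negative values mostly reflect intrinsic compound fluorescence rather than true enhancement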
FAM quench CP1 = quenches fluorescent RNA aptamer, GRK2 hit artifact. shares compounds with GRK2 aptamer HTS. Carboxyfluorescein RNA aptamer on beads, flow cytometry quenching; stronger effect = lower value. fluorescence response (% of DMSO), % at 10 µM. 2,000 tested, under 10 active;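 active means compounds that quench the bead-bound fluorescent RNA probe, cutting fluorescence to under half of the solvent control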;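 further: counterscreen run without GRK2 so only probe quenching by compound is measured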
GRK2 confirm 2 = confirmation of human GRK2 inhibitors binding RNA aptamer site; shares compounds with GRK2 aptamer HTS; bead-bound GRK2, FAM-aptamer displacement, flow cytometry; inhibition of aptamer binding, % at 10 µM; 360 tested, under 10 active; AID 504782;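 active means inhibition of aptamer binding above 40%, about triple the noise seen with nonglowing compounds, on plates passing quality control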;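 further: negative values mostly come from compounds that fluoresce themselves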
FAM quench CP2 = aptamer fluorescence quenching in GRK2 counter-screen. carboxyfluorescein RNA aptamer beads, flow cytometry quenching; stronger effect = lower value. shares compounds with GRK2 aptamer HTS. fluorescence response vs DMSO, % at 10 µM. 360 tested, under 10 active;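 active means response vs DMSO under 50%, meaning signal dropped by over half, treated as fluorescence quencher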;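 further: labelled aptamer on streptavidin beads without GRK2 as a quench counter-screen; 100% = bead fluorescence of DMSO wells and lower means quenching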
* marks the source's active call; other numbers are inactive results.

O=C(NCc1ccccc1)c1cccc(NC(=O)c2ccccc2)c1 was read as SR-BI DiI-HDL act -1, SR-BI DiI inh 1, Rin1 Abl inh 5, GRK2 CP1 2 and FAM quench CP1 103.
Screening O=C(Cn1cnc2c(nnn2Cc2ccccc2F)c1=O)OCc1ccccc1 returned SR-BI DiI-HDL act 20, SR-BI DiI inh -20, GRK2 aptamer HTS 82*, Rin1 Abl inh 3, GRK2 CP1 3 and FAM quench CP1 91.
For COc1ccc(OC(F)(F)F)cc1CC1(C)C(=O)Nc2ccc(-c3ccsc3)cc21 (stereo not drawn) the results were Rin1 Abl inh -2.
For O=CN1c2ccccc2CSc2ccccc21 the results were GRK2 aptamer HTS 74*, Rin1 Abl inh -3, GRK2 CP1 -4 and FAM quench CP1 100.
`COCCCNCCOCCOc1ccc(C)cc1Br` gave SR-BI DiI-HDL act -1, SR-BI DiI inh 1, GRK2 aptamer HTS 100*, Rin1 Abl inh -2, GRK2 confirm 2 -10 and FAM quench CP2 101.
`O=c1[nH]c(C2CCN(S(=O)(=O)c3ccc4c(c3)OCCO4)CC2)nc2c1nnn2Cc1cccc(F)c1` gave GRK2 aptamer HTS 2 and Rin1 Abl inh 0.
Cc1ccc(CSc2nnc(-c3ccc(S(=O)(=O)N4CCCC4)cc3)o2)cc1 was read as SR-BI DiI-HDL act -5, SR-BI DiI inh 5, GRK2 aptamer HTS 59*, Rin1 Abl inh -2, GRK2 CP1 -2 and FAM quench CP1 95.
COc1ccc(C(=O)NCc2ccc3c(c2)cc(C)n3C)cc1OC was read as SR-BI DiI-HDL act 7, SR-BI DiI inh -7, GRK2 aptamer HTS 5, Rin1 Abl inh -21, GRK2 CP1 1 and FAM quench CP1 96.
Screening O=C(c1ccc(F)cc1)C1CCN(C(=O)c2ccccc2F)CC1 returned SR-BI DiI-HDL act 15, SR-BI DiI inh -15, GRK2 aptamer HTS 7 and Rin1 Abl inh 2.
CCOc1ccc(NC(=O)CN(C)C(=O)c2ccc(COc3ccccc3)cc2)cc1OCC was read as SR-BI DiI-HDL act -53, SR-BI DiI inh 53, GRK2 aptamer HTS 33, Rin1 Abl inh 2, GRK2 CP1 -3 and FAM quench CP1 95.
`CN1C[C@@H]2[C@@H]3C(=O)N(C)C(=O)[C@@H]3[C@](Cc3ccccc3)(C1=O)N2C(=O)c1ccc(Cl)cc1` gave SR-BI DiI-HDL act 16, SR-BI DiI inh -16 and Rin1 Abl inh 0.
For N#Cc1ccccc1OCC(=O)OCC(=O)Nc1ccc2c(c1)OCO2 the results were SR-BI DiI-HDL act 18, SR-BI DiI inh -18, GRK2 aptamer HTS 3 and Rin1 Abl inh -2.
O=c1cc(CN2CCN(C/C=C/c3ccccc3)CC2)c2cc(O)c(-c3ccccc3)cc2o1 was read as SR-BI DiI-HDL act -26, SR-BI DiI inh 26, GRK2 aptamer HTS 2 and Rin1 Abl inh 1.
Screening O=C1[C@@H]2Cc3c([nH]c4ccccc34)C(c3cccc(Br)c3)N2C(=O)CN1C1CCN(Cc2ccccc2)CC1 (stereo partly drawn) returned SR-BI DiI-HDL act -34, SR-BI DiI inh 34, GRK2 aptamer HTS 0, Rin1 Abl inh 2, GRK2 CP1 -4 and FAM quench CP1 100.
`O=C1OCc2ccc(NC(=O)c3sccc3Cl)cc21` gave SR-BI DiI-HDL act -7, SR-BI DiI inh 7, GRK2 aptamer HTS 73*, Rin1 Abl inh -1, GRK2 CP1 -1 and FAM quench CP1 101.
`CC1(C)NC(=O)N(CC(=O)OCC(=O)c2ccc(Cl)s2)C1=O` gave SR-BI DiI-HDL act 3, SR-BI DiI inh -3, GRK2 aptamer HTS 0 and Rin1 Abl inh -2.
Screening Cc1oc(-c2ccccc2Cl)nc1CSCC(=O)NC1CCCC1 returned SR-BI DiI-HDL act 3, SR-BI DiI inh -3, GRK2 aptamer HTS 30, Rin1 Abl inh 2, GRK2 CP1 0 and FAM quench CP1 99.
Screening Cc1ccc(SCC(=O)NCCC2=CCCCC2)cc1 returned SR-BI DiI-HDL act 13, SR-BI DiI inh -13, GRK2 aptamer HTS 45*, Rin1 Abl inh 0, GRK2 CP1 -1 and FAM quench CP1 96.
CN(C)c1ccc(/C=C/c2nc3ccccc3s2)cc1 was read as SR-BI DiI-HDL act -8, SR-BI DiI inh 8, GRK2 aptamer HTS 2 and Rin1 Abl inh -4.
For O=C1OCCC1=COCCCCCOC=C1CCOC1=O the results were Rin1 Abl inh 2.
CCN1CCN(C(=O)c2cnn3c(C(F)F)cc(-c4ccc(C)cc4)nc23)CC1 was read as SR-BI DiI-HDL act -28, SR-BI DiI inh 28, GRK2 aptamer HTS 0 and Rin1 Abl inh -2.
`CC(=O)Nc1sc2c(c1C#N)CCCC2` gave SR-BI DiI-HDL act -19, SR-BI DiI inh 19, GRK2 aptamer HTS 2 and Rin1 Abl inh 1.
For CCC(C)NC(=O)CNC(=O)c1nn(-c2ccc(OC)c(Cl)c2)c(=O)c2ccccc12 (stereo not drawn) the results were SR-BI DiI-HDL act -4, SR-BI DiI inh 4, GRK2 aptamer HTS 0, Rin1 Abl inh 2, GRK2 CP1 -3 and FAM quench CP1 101.
`c1coc(-c2nnc(-c3ccco3)nn2)c1` gave SR-BI DiI-HDL act 13, SR-BI DiI inh -13, GRK2 aptamer HTS 88*, Rin1 Abl inh 2, GRK2 CP1 6 and FAM quench CP1 103.
`Cc1nc2sccn2c(=O)c1Cl` gave SR-BI DiI-HDL act 17, SR-BI DiI inh -17, GRK2 aptamer HTS 0 and Rin1 Abl inh 0.
Screening NC(=O)[C@@H]1CCCNc2c(I)cc([N+](=O)[O-])cc2C(=O)N[C@@H](CCC(=O)O)C(=O)N[C@@H](CO)C(=O)N1 returned SR-BI DiI-HDL act 10, SR-BI DiI inh -10, GRK2 aptamer HTS 88*, Rin1 Abl inh -6, GRK2 CP1 -15 and FAM quench CP1 129.
